Here are results for 71 compounds from ChEMBL document CHEMBL4513216, “Probing the Open Global Health Chemical Diversity Library for Multistage-Active Starting Points for Next-Generation Antimalarials” (ACS Infect Dis, 2020).

The nature of the data set: Toxicity liver stage against HepG2, at 10uM. The class given is cell-based. The arrangement: test concentration 10 uM, cell line HepG2-A16-CD81EGFP. Conditions: human, HepG2-A16-CD81EGFP cells; read-out: INHIBITION
The gist of the method: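 Uninfected HepG2-A16-CD81EGFP cells, 3 × 10^3 per well, 1536-well, plated on prespotted compound at 10 μM final, parasite-free screening media added to match infected plates; puromycin 10 μM positive, DMSO 0.5% negative; run in parallel with 48 h PbLuc assay at 37 °C, 5% CO2; viability by CellTiter-Glo luminescence, normalized to controls.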
Consider `Cc1noc([C@@H]2C[C@H](NC(=O)C3CCCCC3)CN2C)n1`, for which the cytotoxicity at 10 µM is -4.89%.

In the case of `CC(=O)c1cccc(NC(=O)Cn2cnc(-c3cccs3)cc2=O)c1`, the cytotoxicity at 10 µM was -4.44%.

For the compound `O=C(NC1CCN(c2ccc(-c3ccccc3F)nn2)C1)c1cc[nH]n1` (stereo unspecified), the cytotoxicity at 10 µM came to 3.17%.

For the compound `Cc1cc(CNC(=O)c2cnoc2C)c(C)o1`, the cytotoxicity at 10 µM is -6.32%.

With `CS(=O)(=O)NC[C@]12COC[C@H]1CN(C(=O)c1ccncn1)C2`, the cytotoxicity at 10 µM amounted to 9.2%.

With `COC(=O)CC(c1ccc(OC)c(OC)c1OC)c1c(O)n[nH]c1C` (stereo unspecified), the cytotoxicity at 10 µM came out at 4.02%.

Regarding `Cc1cc(Nc2nc(C)cc(C)n2)cc(C2CCCN2)n1` (stereo unspecified), the cytotoxicity at 10 µM was determined as 0.407%.

As to `COc1cccc([C@@H]2N[C@H](c3nccs3)Cc3ccsc32)c1OC`, the cytotoxicity at 10 µM came to 5.24%.

Regarding `CCc1cc(C(=O)N2CCC(c3cc4ncccc4cn3)CC2)no1`, the cytotoxicity at 10 µM is -14.4%.

For the compound `Cc1ccc(-c2nc(CCNCc3ccncc3)co2)cc1`, the cytotoxicity at 10 µM was -4.96%.

On to `Cc1cc(C)n(CC(C)CNC(=O)N(C)Cc2ccco2)n1` (stereo unspecified), for which the cytotoxicity at 10 µM is 4.47%.

As to `CC(C)c1cc(N2CCC(NS(C)(=O)=O)C2)nc(C(C)C)n1` (stereo unspecified), the cytotoxicity at 10 µM amounted to 4.34%.

For the compound `Cc1ccc(CN(C)C(=O)CCn2c(=O)n(C)c3ccccc32)o1`, the cytotoxicity at 10 µM turned out to be 4%.

Consider `COc1ccc(C(C)NCCC(N)=O)cc1F` (stereo unspecified), for which the cytotoxicity at 10 µM is -7.77%.

As to `O=C(NCc1nnc2n1CCC2)c1ccc(Br)s1`, the cytotoxicity at 10 µM is 2.74%.

Consider `COCCCNc1cc(C(=O)N2CCOCC2)ccc1C`, for which the cytotoxicity at 10 µM stood at 7.1%.

For the compound `COCCOc1ccc(CNC2CCc3ncnn3C2)cc1OC` (stereo unspecified), the cytotoxicity at 10 µM is -7.2%.

Turning to `CCCN1CCC(NC(=O)c2ccnc(SCC)c2)CC1`, the cytotoxicity at 10 µM is -4.14%.

As to `O=C(NCCc1nnc2n1CCC2)N(Cc1ccco1)C1CCCC1`, the cytotoxicity at 10 µM stood at 5.04%.

Turning to `Cc1ccc(C(=O)N2CCOC(c3nc(C(C)(C)C)n[nH]3)C2)c(=O)[nH]1` (stereo unspecified), the cytotoxicity at 10 µM was 1.31%.

Regarding `CCCNC(=O)CCNC(=O)c1sc2ccc(F)cc2c1C`, the cytotoxicity at 10 µM is 3.33%.

In the case of `c1cnnc(N2CCCC2CNCc2nnc(C3CC3)o2)c1` (stereo unspecified), the cytotoxicity at 10 µM came out at 1.41%.

For the compound `Cc1n[nH]c(C2CN(C(=O)c3cc(C4CC4)on3)CCO2)n1` (stereo unspecified), the cytotoxicity at 10 µM was -9.63%.

As for `CC(C)(C)OC(=O)N1CCC[C@H](NCc2cc[nH]c2)C1`, the cytotoxicity at 10 µM worked out at 1.05%.

For `Cc1cc(NC(=O)Nc2ccc3c(ccn3CCN(C)C)c2)n(C)n1`, the cytotoxicity at 10 µM turned out to be 3.38%.

For the compound `COC(=O)CCC(=O)NC1CCCc2cc(OC(F)F)ccc21` (stereo unspecified), the cytotoxicity at 10 µM is -4.52%.

For the compound `CC(SCC(=O)N(C)CC(=O)NC1CC1)c1cc(F)ccc1F` (stereo unspecified), the cytotoxicity at 10 µM is 8.13%.

For the compound `Cc1nc(CN(CCS(C)(=O)=O)C(C)C)no1`, the cytotoxicity at 10 µM came to 0.329%.

`CN(C)c1cccc(C2CCCN2CCCN2CCOC2=O)c1` (stereo unspecified): the cytotoxicity at 10 µM is -10.2%.

Regarding `CN(CCNC(=O)Nc1cnn(C)c1)Cc1ccc(F)cc1`, the cytotoxicity at 10 µM turned out to be 7.72%.

Consider `CCN1CCNC(=O)C12CCN(C(=O)Cc1ccccn1)CC2`, for which the cytotoxicity at 10 µM is 4.71%.

Take `CN(C)Cc1nc(-n2cnc(C(=O)NCC3CC3)c2)n2ccccc12`: the cytotoxicity at 10 µM was found to be 1.55%.

Regarding `O=C(c1ccc[nH]1)N1CCCn2cnc(COCC3CC3)c2C1`, the cytotoxicity at 10 µM was -73.6%.

`Cc1nc(COC[C@H]2CCC[C@]23CN(C2CCOC2)CCO3)cs1` (stereo partly specified): the cytotoxicity at 10 µM was -79.5%.

As to `CN(Cc1ccccn1)c1nccc(N2CCN[C@H]3CS(=O)(=O)C[C@H]32)n1`, the cytotoxicity at 10 µM amounted to 10.5%.

In the case of `COc1ccc(Oc2cccnc2)cc1CN1CCCC1`, the cytotoxicity at 10 µM was found to be 2.67%.

As for `CCC[C@H]1CN(Cc2ccccc2C#N)C[C@@H]1NS(C)(=O)=O`, the cytotoxicity at 10 µM is -11%.

As for `Cc1ccc(N2CCC(c3[nH]ncc3Cc3ccccc3)CC2)nn1`, the cytotoxicity at 10 µM was -6.86%.

In the case of `COCCCN(Cc1cnc(C2CCCCC2)nc1)C1CCN(C)CC1`, the cytotoxicity at 10 µM was -4.43%.

Turning to `NC(=O)Cn1ccnc1C1CCCN(Cc2nc3ccccc3s2)C1` (stereo unspecified), the cytotoxicity at 10 µM is -17%.

As for `COCCc1noc(-c2cn(Cc3ccccc3C)nn2)n1`, the cytotoxicity at 10 µM amounted to 3.15%.

On to `O=S1(=O)CCC(n2nc(Cc3cccs3)nc2-c2cnccn2)C1` (stereo unspecified), for which the cytotoxicity at 10 µM is -6.33%.

`CC(C)Oc1cc(N2CCN(Cc3ccsc3)C(CCO)C2)nc(N)n1` (stereo unspecified): the cytotoxicity at 10 µM is -6.35%.

As to `Cc1nccnc1N1CCC(Cc2ccccc2Cl)(C(=O)O)CC1`, the cytotoxicity at 10 µM was determined as 12.6%.

On to `c1ccc(CN(Cc2cccc3cnccc23)CC2CCCO2)nc1` (stereo unspecified), for which the cytotoxicity at 10 µM was -5.68%.

Consider `CSCC(=O)N1CCCN(c2ccncc2C)CC1`, for which the cytotoxicity at 10 µM was -6.09%.

Take `COc1cc(F)ccc1-c1cc(N)ccn1`: the cytotoxicity at 10 µM is -9.5%.

On to `Cc1ccc(-c2ccnc(NC(C)c3ncc[nH]3)n2)c(C)n1` (stereo unspecified), for which the cytotoxicity at 10 µM was found to be 3.29%.

Consider `CCn1cc(CN2CCC(CCC(=O)Nc3ccccc3Cl)CC2)cn1`, for which the cytotoxicity at 10 µM was -0.99%.

With `C1CCC(c2nnc3sc(C4CCCO4)nn23)C1` (stereo unspecified), the cytotoxicity at 10 µM is 8.61%.

Regarding `CC(c1cccc(-c2cn(Cc3ccoc3)nn2)c1)N(C)C` (stereo unspecified), the cytotoxicity at 10 µM worked out at 1.35%.

As to `CCc1cccc(OCCN(C)C(=O)c2ccccc2NCC(=O)O)c1`, the cytotoxicity at 10 µM is -2.69%.

For the compound `Cc1cccnc1C(=O)N1CCCC(c2[nH]ncc2S(C)(=O)=O)C1` (stereo unspecified), the cytotoxicity at 10 µM is 7.58%.

Take `CC(C(=O)NCc1ccnc(N(C)C)c1)n1cccn1` (stereo unspecified): the cytotoxicity at 10 µM is -13.8%.

Turning to `CC(C)c1ncncc1C(=O)N1CCN(Cc2cscn2)CC1`, the cytotoxicity at 10 µM is -5.75%.

Regarding `c1cnnc(N2CCCC2CNCc2cc[nH]n2)c1` (stereo unspecified), the cytotoxicity at 10 µM was -0.807%.

Consider `Cc1nc(-c2ccsc2)ccc1C(=O)NCCC(=O)N1CCCC1`, for which the cytotoxicity at 10 µM is -9.57%.

`Cc1nn(C)c(C)c1C1CCCN1CCCc1nc2ccccc2o1` (stereo unspecified): the cytotoxicity at 10 µM is -4.3%.

Take `Cc1ccc(F)cc1S(=O)(=O)NCc1cccnc1N(C)C`: the cytotoxicity at 10 µM is 0.716%.

With `O=C(NCCn1nc2ccccn2c1=O)c1cccc2[nH]ncc12`, the cytotoxicity at 10 µM is -0.472%.

Take `CNCc1ccc([C@@H]2CN(C)C[C@H]2C(N)=O)cc1`: the cytotoxicity at 10 µM was determined as 7.67%.

Regarding `CNC(=O)C(C)(C)N1CCC[C@H]1C(=O)NCCN(C)C`, the cytotoxicity at 10 µM worked out at 2.2%.

For the compound `Cc1noc(C)c1CN1CCCC2(CCN(CC3CCCC3)C2)C1` (stereo unspecified), the cytotoxicity at 10 µM was -4.1%.

Take `CC(C)N1CCC2(CC1)C(=O)N(CCN(C)C)c1ccccc12`: the cytotoxicity at 10 µM is -121%.

As for `CNCC(=O)N1CCCC(c2nccnc2Oc2cccc(F)c2)C1` (stereo unspecified), the cytotoxicity at 10 µM is 6.87%.

As for `c1cn2c(n1)CN(Cc1ccsc1)CC(Cn1cncn1)C2` (stereo unspecified), the cytotoxicity at 10 µM is -74.8%.

Take `COc1ncccc1CN1C[C@H]2CCN(C(C)C)C[C@H]2C1`: the cytotoxicity at 10 µM turned out to be 2%.

In the case of `Cn1ccnc1C(=O)N[C@@H]1CN(Cc2ccc(F)cc2)[C@@H]2CCCO[C@@H]21`, the cytotoxicity at 10 µM was -111%.

Regarding `CCS(=O)(=O)N1CC[C@@H]2[C@H](CC1)N(Cc1cccc(C)n1)CCS2(=O)=O`, the cytotoxicity at 10 µM was -3.98%.

Consider `CCCS(=O)(=O)N1C[C@@H]2C[C@H](C(=O)N(C)C)[C@H](C1)O2`, for which the cytotoxicity at 10 µM was -74%.

For the compound `CN1CCN(C=C2N=C(c3cc(-c4ccccc4F)n[nH]3)ON2)CC1`, the cytotoxicity at 10 µM was -4.92%.
